# Measurements as given in ChEMBL document CHEMBL1821635, “Synthesis and evaluation of aliphatic-chain hydroxamates capped with osthole derivatives as histone deacetylase inhibitors” (Eur J Med Chem, 2011).
# Active and inactive are the calls of the source. No cut-off for these calls is given here.
# Tests used:
# A549 = assay: Antiproliferative activity against human A549 cells after 48 hrs by SRB assay; format: functional
# Outline: (§1)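 Cells seeded in medium with 5% FBS; after 24 h a T0 set fixed with 10% TCA. Compound or vehicle (0.1% DMSO) added for 48 h, then fixed with 10% TCA, stained with 0.4% SRB in 1% acetic acid, bound dye solubilized in 10 mM Trizma base, absorbance at 515 nm. GI50 = concentration halving net protein increase versus control, from [1−(Tx−T0)/(C−T0)]×100%.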
# PC-3 = assay: Antiproliferative activity against human PC3 cells after 48 hrs by SRB assay; format: functional; outline: as §1
# [1] = Antiproliferative activity against human Hep3B cells after 48 hrs by SRB assay; format: functional, Hep 3B2; outline: as §1
# Histone deacetylase = assay: Inhibition of HDAC from human HeLa nuclear extract using Boc-Lys(Ac)-AMC as substrate incubated 30 mins before substrate addition measured after 30 mins post substrate addition by fluorescence assay; format: protein assay
# Histone deacetylase 4 = Histone deacetylase 4 (Homo sapiens, UniProt P56524); assay: Inhibition of HDAC4 using Boc-Lys(TFA)-AMC as substrate incubated 30 mins before substrate addition measured after 30 mins post substrate addition by fluorescence assay
# Sequence of Histone deacetylase 4 (P56524 whole entry): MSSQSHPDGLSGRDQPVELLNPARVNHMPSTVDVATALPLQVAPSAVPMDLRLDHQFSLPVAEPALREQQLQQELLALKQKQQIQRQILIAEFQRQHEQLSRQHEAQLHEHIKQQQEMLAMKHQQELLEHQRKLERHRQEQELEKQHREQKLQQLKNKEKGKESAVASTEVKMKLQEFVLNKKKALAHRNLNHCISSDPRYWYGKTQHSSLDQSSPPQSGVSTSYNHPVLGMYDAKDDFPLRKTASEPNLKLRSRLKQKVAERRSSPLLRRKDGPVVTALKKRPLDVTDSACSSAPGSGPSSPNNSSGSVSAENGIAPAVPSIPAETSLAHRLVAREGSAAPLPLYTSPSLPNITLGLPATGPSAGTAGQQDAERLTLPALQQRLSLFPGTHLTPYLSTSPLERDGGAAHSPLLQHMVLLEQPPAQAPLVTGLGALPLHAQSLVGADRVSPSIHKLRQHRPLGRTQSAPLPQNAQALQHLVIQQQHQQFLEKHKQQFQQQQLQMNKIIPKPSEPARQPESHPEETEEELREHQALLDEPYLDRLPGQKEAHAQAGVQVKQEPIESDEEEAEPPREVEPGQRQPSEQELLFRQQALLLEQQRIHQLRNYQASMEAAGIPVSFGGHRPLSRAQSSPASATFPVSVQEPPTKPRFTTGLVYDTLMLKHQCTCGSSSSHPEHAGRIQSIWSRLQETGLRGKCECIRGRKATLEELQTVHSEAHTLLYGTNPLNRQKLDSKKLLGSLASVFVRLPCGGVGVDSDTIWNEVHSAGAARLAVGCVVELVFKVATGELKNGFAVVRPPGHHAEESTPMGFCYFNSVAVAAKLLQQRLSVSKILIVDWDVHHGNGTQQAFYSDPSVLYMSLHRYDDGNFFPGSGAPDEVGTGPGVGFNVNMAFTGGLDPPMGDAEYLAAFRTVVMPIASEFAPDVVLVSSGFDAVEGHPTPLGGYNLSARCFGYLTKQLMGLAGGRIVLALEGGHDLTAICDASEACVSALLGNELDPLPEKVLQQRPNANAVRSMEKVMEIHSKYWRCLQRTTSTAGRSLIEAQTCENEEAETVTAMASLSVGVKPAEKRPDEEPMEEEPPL
# [2] = target: T1, Protein deacetylase HDAC6 (Homo sapiens, UniProt Q9UBN7); assay: Inhibition of HDAC6 using Boc-Lys(Ac)-AMC as substrate incubated 30 mins before substrate addition measured after 30 mins post substrate addition by fluorescence assay
# T1 sequence (Q9UBN7 whole entry): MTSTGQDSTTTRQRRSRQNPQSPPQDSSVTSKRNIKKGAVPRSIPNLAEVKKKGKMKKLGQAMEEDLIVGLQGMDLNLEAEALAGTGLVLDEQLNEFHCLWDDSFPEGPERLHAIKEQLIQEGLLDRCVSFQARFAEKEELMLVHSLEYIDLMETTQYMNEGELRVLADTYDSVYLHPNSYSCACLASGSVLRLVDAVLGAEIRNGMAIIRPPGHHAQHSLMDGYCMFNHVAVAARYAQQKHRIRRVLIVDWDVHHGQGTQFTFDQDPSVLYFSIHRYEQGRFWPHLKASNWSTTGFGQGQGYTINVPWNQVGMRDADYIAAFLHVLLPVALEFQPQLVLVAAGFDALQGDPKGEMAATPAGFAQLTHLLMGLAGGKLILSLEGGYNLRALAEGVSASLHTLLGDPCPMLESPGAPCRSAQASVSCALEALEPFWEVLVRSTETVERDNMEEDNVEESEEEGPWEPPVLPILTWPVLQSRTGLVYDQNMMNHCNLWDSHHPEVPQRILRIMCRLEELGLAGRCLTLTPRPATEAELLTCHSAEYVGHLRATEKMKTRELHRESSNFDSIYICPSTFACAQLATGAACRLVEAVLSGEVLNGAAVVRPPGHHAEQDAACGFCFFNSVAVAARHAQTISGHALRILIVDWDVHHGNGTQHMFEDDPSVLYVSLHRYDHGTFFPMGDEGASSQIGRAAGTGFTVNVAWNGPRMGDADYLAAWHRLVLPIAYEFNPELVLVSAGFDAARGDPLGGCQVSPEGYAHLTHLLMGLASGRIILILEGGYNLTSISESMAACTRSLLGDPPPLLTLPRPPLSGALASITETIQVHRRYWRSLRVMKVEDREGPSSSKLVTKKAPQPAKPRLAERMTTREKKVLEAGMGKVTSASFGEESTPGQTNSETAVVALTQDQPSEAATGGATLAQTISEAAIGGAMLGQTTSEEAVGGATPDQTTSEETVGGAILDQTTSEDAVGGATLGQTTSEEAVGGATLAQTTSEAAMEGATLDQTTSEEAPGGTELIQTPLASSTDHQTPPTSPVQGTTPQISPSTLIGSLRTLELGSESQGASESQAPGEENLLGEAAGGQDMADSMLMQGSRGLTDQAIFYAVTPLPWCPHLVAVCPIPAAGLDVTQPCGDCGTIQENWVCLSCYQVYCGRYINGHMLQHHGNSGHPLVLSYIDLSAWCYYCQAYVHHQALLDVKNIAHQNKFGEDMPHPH
# Histone deacetylase 8 = target: T2, Histone deacetylase 8 (Homo sapiens, UniProt Q9BY41); assay: Inhibition of human HDAC8 using Boc-Lys(TFA)-AMC as substrate incubated 30 mins before substrate addition measured after 30 mins post substrate addition by fluorescence assay
# T2 sequence (Q9BY41 whole entry): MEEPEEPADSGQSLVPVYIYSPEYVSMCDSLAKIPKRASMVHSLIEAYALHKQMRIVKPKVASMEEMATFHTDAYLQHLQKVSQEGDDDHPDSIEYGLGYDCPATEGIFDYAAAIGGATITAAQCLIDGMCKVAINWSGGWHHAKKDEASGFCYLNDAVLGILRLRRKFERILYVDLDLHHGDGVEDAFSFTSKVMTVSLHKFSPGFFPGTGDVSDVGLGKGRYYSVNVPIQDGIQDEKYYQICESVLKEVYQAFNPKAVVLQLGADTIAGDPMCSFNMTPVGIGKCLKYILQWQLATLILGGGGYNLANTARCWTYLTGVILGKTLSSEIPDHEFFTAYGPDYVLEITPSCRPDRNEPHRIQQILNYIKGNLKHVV
# Histone deacetylase 1 = Histone deacetylase 1 (Homo sapiens, UniProt Q13547); assay: Inhibition of HDAC1 using KI-177 as substrate incubated 30 mins before substrate addition measured after 30 mins post substrate addition by fluorescence assay
# Sequence of Histone deacetylase 1 (Q13547 whole entry): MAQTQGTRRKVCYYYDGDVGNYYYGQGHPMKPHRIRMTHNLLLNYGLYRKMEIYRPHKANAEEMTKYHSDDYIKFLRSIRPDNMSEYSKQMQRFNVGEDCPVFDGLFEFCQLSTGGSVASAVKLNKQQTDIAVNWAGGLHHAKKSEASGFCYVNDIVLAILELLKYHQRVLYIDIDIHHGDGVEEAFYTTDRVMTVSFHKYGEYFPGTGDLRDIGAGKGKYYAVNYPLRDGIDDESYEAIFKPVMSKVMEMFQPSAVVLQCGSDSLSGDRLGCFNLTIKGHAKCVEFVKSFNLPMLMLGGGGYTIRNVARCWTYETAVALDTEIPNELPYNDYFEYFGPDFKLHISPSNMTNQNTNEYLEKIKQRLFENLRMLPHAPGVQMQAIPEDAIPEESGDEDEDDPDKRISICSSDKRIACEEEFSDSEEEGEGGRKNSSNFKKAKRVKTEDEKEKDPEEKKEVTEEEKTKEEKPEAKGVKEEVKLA
# [3] = target: T3, Histone deacetylase (Homo sapiens) (UniProt Q13547+O15379+Q9UBN7+Q92769+Q9UQL6+Q8WUI4+Q9BY41+Q96DB2+P56524+Q9UKV0+Q969S8); assay: Inhibition of HDAC in human prostate cancer cells assessed as induction of hyperacetylation of alpha-tubulin after 16 hrs by SDS-PAGE and Western blot analysis; format: cell-based; settings: Cancer cell lines
# Outline: (§2)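 Cells exposed to inhibitor at […] for 16 h. Whole-cell lysates made in ice-cold Tris pH 7.4 buffer with Triton X-100, protease and phosphatase inhibitors, run on 13% SDS-PAGE gels. Western blot for acetylated histone H3 (polyclonal) or acetylated alpha-tubulin (monoclonal), beta-actin as loading control, HRP secondary, ECL detection.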
# [4] = target: T3, Histone deacetylase (Homo sapiens); assay: Inhibition of HDAC in human prostate cancer cells assessed as induction of hyperacetylation of histone H3 after 16 hrs by SDS-PAGE and Western blot analysis; format: cell-based; settings: Cancer cell lines; outline: as §2
Structure (SMILES),"GI50 (A549; Homo sapiens, A549, 48 h)","GI50 (PC-3; Homo sapiens, PC-3, 48 h)",IC50 (Histone deacetylase),IC50 (Histone deacetylase 4),IC50 [2],IC50 (Histone deacetylase 8),IC50 (Histone deacetylase 1),inhibition [3],inhibition [4],GI50 (A549),GI50 (PC-3),"GI50 ([1]; Homo sapiens, Hep3B, 48 h)",GI50 [1]
CC(C)CCc1c(OCCCCCCCC(=O)NO)ccc2c1OC(=O)CC2,> 30000 nM,> 30000 nM,111.7 nM,–,–,–,–,–,–,–,–,> 30000 nM,–
CC(C)CCc1c(OCCCCCC(=O)NO)ccc2ccc(=O)oc12,870 nM,–,128.2 nM,–,–,–,–,–,–,–,–,800 nM,–
CC(C)CCc1c(OCCCCCC(=O)NO)ccc2c1OC(=O)CC2,> 30000 nM,> 30000 nM,425.5 nM,–,–,–,–,–,–,–,–,> 30000 nM,–
CC(C)CCc1c(OCCCCC(=O)NO)ccc2c1OC(=O)CC2,> 30000 nM,> 30000 nM,711.6 nM,–,–,–,–,–,–,–,–,> 30000 nM,–
O=C(CCCCCCC(=O)Nc1ccccc1)NO [VORINOSTAT],–,–,–,–,–,–,–,–,–,790 nM,1020 nM,–,1210 nM
CC(C)CCc1c(OCCCCC(=O)NO)ccc2ccc(=O)oc12,2760 nM,1940 nM,523.2 nM,–,–,–,–,–,–,–,–,1310 nM,–

# More lines, main results first:
"GI50 (A549; Homo sapiens, A549, 48 h)","GI50 (PC-3; Homo sapiens, PC-3, 48 h)",IC50 (Histone deacetylase),IC50 (Histone deacetylase 4),IC50 [2],IC50 (Histone deacetylase 8),IC50 (Histone deacetylase 1),inhibition [3],inhibition [4],GI50 (A549),GI50 (PC-3),Structure (SMILES),"GI50 ([1]; Homo sapiens, Hep3B, 48 h)",GI50 [1]
5410 nM,2520 nM,209.9 nM,–,–,–,–,–,–,–,–,CC(C)CCc1c(OCCCCCC(=O)NO)ccc(CCC(=O)NO)c1O,1980 nM,–
10000 nM,14400 nM,426.3 nM,–,–,–,–,–,–,–,–,CC(C)CCc1c(OCCCCC(=O)NO)ccc(CCC(=O)NO)c1O,14100 nM,–
6160 nM,4730 nM,24.6 nM,> 10000 nM,15.9 nM,268 nM,42.9 nM,inactive,inactive,–,–,CC(C)CCc1c(OCCCCCCC(=O)NO)ccc(CCC(=O)NO)c1O,4720 nM,–
2670 nM,1730 nM,28.9 nM,> 10000 nM,14.2 nM,279 nM,41.5 nM,–,–,–,–,CC(C)CCc1c(OCCCCCCCC(=O)NO)ccc(CCC(=O)NO)c1O,1270 nM,–
> 30000 nM,> 30000 nM,23.7 nM,> 10000 nM,40 nM,1080 nM,52.7 nM,–,–,–,–,CC(C)CCc1c(OCCCCCCC(=O)NO)ccc2c1OC(=O)CC2,> 30000 nM,–
660 nM,–,22.2 nM,> 10000 nM,15.2 nM,553 nM,32.3 nM,Dose-dependent effect,Dose-dependent effect,–,–,CC(C)CCc1c(OCCCCCCC(=O)NO)ccc2ccc(=O)oc12,750 nM,–
2190 nM,–,39 nM,–,–,–,–,–,–,–,–,CC(C)CCc1c(OCCCCCCCC(=O)NO)ccc2ccc(=O)oc12,3580 nM,–
